Measured values: ChEMBL document CHEMBL4020721 (Eur J Med Chem, 2017)
Values belong to the molecule of their own block, whether it stands above or below them.

Experiments:
[1] = Intrinsic clearance in human liver microsomes assessed per mg protein at 1 uM preincubated for 5 mins followed by NADPH addition measured after 5 to 30 mins by LC-MS/MS analysis; format: ADME, microsome; conditions: read-out: CLH
How it was run: (§1)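 Microsomes (0.5 mg/ml) with 1 µM compound were preincubated 5 min at 37°C in 100 mM phosphate buffer pH 7.4, then started with 1 mM NADPH. Samples were taken at 0, 5, 10 and 30 min, quenched with acetonitrile/tinidazole and run by LC-MS/MS. CLint = k / microsomal protein concentration. Midazolam was the positive control.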

SNU-5 = assay: Growth inhibition of human SNU5 cells after 72 hrs by CCK-8 assay; format: functional, cell-based
CYP1A2 [2] = target: T1, CYP1A2 (Homo sapiens, UniProt P05177); assay: Reversible inhibition of CYP1A2 in human liver microsomes at 10 uM after 20 mins in presence of NADPH by LC-MS/MS analysis; format: ADME
T1 sequence (P05177 whole entry): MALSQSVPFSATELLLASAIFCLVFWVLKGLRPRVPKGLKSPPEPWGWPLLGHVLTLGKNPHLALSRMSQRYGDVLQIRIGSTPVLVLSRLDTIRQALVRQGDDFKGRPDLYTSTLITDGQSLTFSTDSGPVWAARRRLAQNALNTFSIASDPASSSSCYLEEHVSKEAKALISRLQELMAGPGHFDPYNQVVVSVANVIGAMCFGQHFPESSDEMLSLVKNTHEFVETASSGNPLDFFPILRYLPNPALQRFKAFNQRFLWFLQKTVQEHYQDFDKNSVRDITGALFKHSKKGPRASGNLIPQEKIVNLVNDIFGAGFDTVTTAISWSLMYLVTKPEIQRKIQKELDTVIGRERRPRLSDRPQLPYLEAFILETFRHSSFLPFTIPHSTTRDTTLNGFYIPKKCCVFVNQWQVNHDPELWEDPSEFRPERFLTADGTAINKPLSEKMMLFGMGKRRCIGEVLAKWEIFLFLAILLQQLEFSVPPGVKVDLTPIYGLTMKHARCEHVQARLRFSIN

CYP2D6 [3] = target: T2, CYP2D6 (Homo sapiens, UniProt P10635); assay: (§2) Reversible inhibition of CYP2D6 in human liver microsomes at 10 uM after 20 mins in presence of NADPH by LC-MS/MS analysis; format: ADME; conditions: liver microsomes
T2 sequence (P10635 whole entry): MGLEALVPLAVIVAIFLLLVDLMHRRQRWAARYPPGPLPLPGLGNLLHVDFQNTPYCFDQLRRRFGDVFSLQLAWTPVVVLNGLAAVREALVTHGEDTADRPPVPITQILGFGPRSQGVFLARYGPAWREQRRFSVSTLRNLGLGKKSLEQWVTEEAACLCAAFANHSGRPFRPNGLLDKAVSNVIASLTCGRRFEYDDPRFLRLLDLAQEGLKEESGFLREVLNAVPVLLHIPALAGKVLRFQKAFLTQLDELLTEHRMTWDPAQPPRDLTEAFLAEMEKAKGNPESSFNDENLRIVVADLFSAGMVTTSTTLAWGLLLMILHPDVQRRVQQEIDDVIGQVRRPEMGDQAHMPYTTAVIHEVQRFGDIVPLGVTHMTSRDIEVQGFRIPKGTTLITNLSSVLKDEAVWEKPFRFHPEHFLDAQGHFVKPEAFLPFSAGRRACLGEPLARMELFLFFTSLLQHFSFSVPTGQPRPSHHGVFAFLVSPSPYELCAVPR

NCI-H1993 = assay: Growth inhibition of human NCI-H1993 cells after 72 hrs by CCK-8 assay; format: functional, cell-based; conditions: Homo sapiens, NCI-H1993, 72 h
CYP2C9 [4] = target: T3, CYP2C9 (Homo sapiens, UniProt P11712); assay: (§3) Reversible inhibition of CYP2C9 in human liver microsomes at 10 uM after 20 mins by in presence of NADPH LC-MS/MS analysis; format: ADME; conditions: liver microsomes
T3 sequence (P11712 whole entry): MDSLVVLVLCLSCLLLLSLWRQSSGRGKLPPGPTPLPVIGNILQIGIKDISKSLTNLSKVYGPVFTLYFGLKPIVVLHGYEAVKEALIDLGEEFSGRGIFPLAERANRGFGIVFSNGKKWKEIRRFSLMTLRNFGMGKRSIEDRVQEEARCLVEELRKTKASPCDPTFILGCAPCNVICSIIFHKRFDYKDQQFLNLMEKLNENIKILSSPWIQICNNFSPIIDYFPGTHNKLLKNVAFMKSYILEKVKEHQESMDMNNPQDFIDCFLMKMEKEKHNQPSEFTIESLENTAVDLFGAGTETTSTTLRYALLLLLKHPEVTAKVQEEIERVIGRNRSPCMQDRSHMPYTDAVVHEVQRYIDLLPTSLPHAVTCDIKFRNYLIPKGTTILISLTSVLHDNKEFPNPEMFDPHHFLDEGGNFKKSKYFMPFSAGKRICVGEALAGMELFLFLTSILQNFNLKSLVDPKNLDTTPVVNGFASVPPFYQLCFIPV

CYP2C19 [5] = target: T4, CYP2C19 (Homo sapiens, UniProt P33261); assay: (§4) Reversible inhibition of CYP2C19 in human liver microsomes at 10 uM after 20 mins in presence of NADPH by LC-MS/MS analysis; format: ADME; conditions: liver microsomes
T4 sequence (P33261 whole entry): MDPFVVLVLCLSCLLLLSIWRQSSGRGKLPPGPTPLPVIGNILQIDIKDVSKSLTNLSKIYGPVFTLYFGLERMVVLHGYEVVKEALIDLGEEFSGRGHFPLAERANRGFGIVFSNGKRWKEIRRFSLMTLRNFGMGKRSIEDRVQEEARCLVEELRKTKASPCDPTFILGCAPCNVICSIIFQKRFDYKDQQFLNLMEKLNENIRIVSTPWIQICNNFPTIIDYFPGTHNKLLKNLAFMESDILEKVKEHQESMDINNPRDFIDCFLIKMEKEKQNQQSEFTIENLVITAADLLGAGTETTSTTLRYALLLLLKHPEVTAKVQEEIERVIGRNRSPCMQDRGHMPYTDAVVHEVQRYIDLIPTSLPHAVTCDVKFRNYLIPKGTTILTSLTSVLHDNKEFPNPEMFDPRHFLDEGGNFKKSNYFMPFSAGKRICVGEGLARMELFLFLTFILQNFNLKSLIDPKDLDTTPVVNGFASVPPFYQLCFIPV

Liver [6] = assay: (§5) Drug recovery in rat liver microsomes at 1 uM measured after 30 mins by LC-MS/MS analysis; format: ADME, microsome; conditions: microsomes, 0.5 h, 1 µM
[7] = Intrinsic clearance in rat liver microsomes assessed per mg protein at 1 uM preincubated for 5 mins followed by NADPH addition measured after 5 to 30 mins by LC-MS/MS analysis; format: ADME, microsome; conditions: read-out: CLH; how it was run: as §1
Cytochrome P450 2D6 [8] = target: T5, Cytochrome P450 2D6 (Homo sapiens, UniProt P10635); assay: (§6) Time dependent irreversible inhibition of CYP2D6 in human liver microsomes at 10 uM preincubated with compound followed by NADPH addition by LC-MS/MS analysis; format: ADME; conditions: microsomes, 10 µM
T5 sequence (P10635 whole entry): as the sequence (P10635 whole entry) above
How it was run: (§7)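 HLM (0.2 mg/ml) with 10 µM compound were preincubated 0, 5, 10 or 20 min at 37°C with 1 mM NADPH or PBS. Substrate cocktail (halved concentrations) plus NADPH was then added for 10 min. Metabolites were measured by LC-MS/MS. Kobs is the slope of relative activity versus preincubation time.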

CYP3A4 [9] = target: T6, CYP3A4 (Homo sapiens, UniProt P08684); assay: (§8) Reversible inhibition of CYP3A4 in human liver microsomes at 10 uM after 20 mins in presence of NADPH by LC-MS/MS analysis; format: ADME; conditions: liver microsomes
T6 sequence (P08684 whole entry): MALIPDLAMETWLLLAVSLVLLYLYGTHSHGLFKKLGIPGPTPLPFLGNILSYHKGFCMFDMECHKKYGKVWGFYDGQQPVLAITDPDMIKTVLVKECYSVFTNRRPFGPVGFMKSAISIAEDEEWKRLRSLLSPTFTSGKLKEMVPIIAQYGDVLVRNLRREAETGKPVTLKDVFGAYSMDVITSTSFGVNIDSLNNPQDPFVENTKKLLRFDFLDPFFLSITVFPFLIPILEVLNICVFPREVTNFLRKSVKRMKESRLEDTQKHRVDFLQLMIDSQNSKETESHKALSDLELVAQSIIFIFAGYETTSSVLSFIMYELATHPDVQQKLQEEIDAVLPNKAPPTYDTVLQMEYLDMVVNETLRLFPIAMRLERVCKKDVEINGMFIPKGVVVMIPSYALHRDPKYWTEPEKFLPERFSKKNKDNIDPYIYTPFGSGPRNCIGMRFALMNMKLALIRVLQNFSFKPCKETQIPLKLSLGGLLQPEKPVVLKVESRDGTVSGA

Cytochrome P450 1A2 = Cytochrome P450 1A2 (Homo sapiens, UniProt P05177); assay: (§9) Time dependent irreversible inhibition of CYP1A2 in human liver microsomes at 10 uM preincubated with compound followed by NADPH addition by LC-MS/MS analysis; format: ADME; conditions: microsomes, 10 µM; how it was run: as §7
[10] = Intrinsic clearance in monkey liver microsomes assessed per mg protein at 1 uM preincubated for 5 mins followed by NADPH addition measured after 5 to 30 mins by LC-MS/MS analysis; conditions: liver microsomes; read-out: CLH
[11] = (§10) Drug recovery in human liver microsomes at 1 uM measured after 30 mins by LC-MS/MS analysis; format: ADME, microsome; conditions: liver microsomes, read-out: Drug recovery
How it was run: (§11)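 Liver microsomes (0.5 mg/ml) were incubated with 1 µM compound at 37°C in 100 mM phosphate buffer pH 7.4 without NADPH for 30 min. Reactions were quenched with acetonitrile/tinidazole internal standard and analysed by LC-MS/MS. Recovery (%) was taken from the compound/internal standard peak area ratio.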

Cytochrome P450 2C9 [12] = target: T7, Cytochrome P450 2C9 (Homo sapiens, UniProt P11712); assay: (§12) Time dependent irreversible inhibition of CYP2C9 in human liver microsomes at 10 uM preincubated with compound followed by NADPH addition by LC-MS/MS analysis; format: ADME; conditions: microsomes, 10 µM; how it was run: as §7
T7 sequence (P11712 whole entry): as the sequence (P11712 whole entry) above

[13] = Drug recovery in monkey liver microsomes at 1 uM measured after 30 mins by LC-MS/MS analysis
Cytochrome P450 3A4 [14] = target: T8, Cytochrome P450 3A4 (Homo sapiens, UniProt P08684); assay: (§13) Time dependent irreversible inhibition of CYP3A4 in human liver microsomes at 10 uM preincubated with compound followed by NADPH addition by LC-MS/MS analysis; format: ADME; conditions: microsomes, 10 µM; how it was run: as §7
T8 sequence (P08684 whole entry): as the sequence (P08684 whole entry) above

Cytochrome P450 2D6 [15] = target: T5, Cytochrome P450 2D6; assay: as §2; format: ADME; conditions: microsomes, 20 min, 10 µM
Cytochrome P450 2C9 [16] = target: T7, Cytochrome P450 2C9; assay: as §3; format: ADME; conditions: microsomes, 20 min, 10 µM
Cytochrome P450 2C19 = Cytochrome P450 2C19 (Homo sapiens, UniProt P33261); assay: as §4; format: ADME; conditions: microsomes, 20 min, 10 µM
Sequence of Cytochrome P450 2C19 (P33261 whole entry): as the sequence (P33261 whole entry) above

[17] = as §5; format: ADME, microsome; conditions: liver microsomes, read-out: Drug recovery
CYP2D6 [18] = target: T2, CYP2D6; assay: as §6; format: ADME; conditions: liver microsomes; how it was run: as §7
Cytochrome P450 3A4 [19] = target: T8, Cytochrome P450 3A4; assay: as §8; format: ADME; conditions: microsomes, 20 min, 10 µM
CYP1A2 [20] = target: T1, CYP1A2; assay: as §9; format: ADME; conditions: liver microsomes; how it was run: as §7
CYP2C19 [21] = target: T4, CYP2C19; assay: Time dependent irreversible inhibition of CYP2C19 in human liver microsomes at 10 uM preincubated with compound followed by NADPH addition by LC-MS/MS analysis; format: ADME; how it was run: as §7
CYP2C9 [22] = target: T3, CYP2C9; assay: as §12; format: ADME; conditions: liver microsomes; how it was run: as §7
CYP3A4 [23] = target: T6, CYP3A4; assay: as §13; format: ADME; conditions: liver microsomes; how it was run: as §7
[24] = target: Hepatocyte growth factor receptor (Homo sapiens, UniProt P08581); assay: Inhibition of c-MET (unknown origin) using TK substrate-biotin peptide as substrate preincubated for 5 to 10 mins followed by ATP addition measured after 30 mins by HTRF assay
Sequence of Hepatocyte growth factor receptor (P08581 whole entry): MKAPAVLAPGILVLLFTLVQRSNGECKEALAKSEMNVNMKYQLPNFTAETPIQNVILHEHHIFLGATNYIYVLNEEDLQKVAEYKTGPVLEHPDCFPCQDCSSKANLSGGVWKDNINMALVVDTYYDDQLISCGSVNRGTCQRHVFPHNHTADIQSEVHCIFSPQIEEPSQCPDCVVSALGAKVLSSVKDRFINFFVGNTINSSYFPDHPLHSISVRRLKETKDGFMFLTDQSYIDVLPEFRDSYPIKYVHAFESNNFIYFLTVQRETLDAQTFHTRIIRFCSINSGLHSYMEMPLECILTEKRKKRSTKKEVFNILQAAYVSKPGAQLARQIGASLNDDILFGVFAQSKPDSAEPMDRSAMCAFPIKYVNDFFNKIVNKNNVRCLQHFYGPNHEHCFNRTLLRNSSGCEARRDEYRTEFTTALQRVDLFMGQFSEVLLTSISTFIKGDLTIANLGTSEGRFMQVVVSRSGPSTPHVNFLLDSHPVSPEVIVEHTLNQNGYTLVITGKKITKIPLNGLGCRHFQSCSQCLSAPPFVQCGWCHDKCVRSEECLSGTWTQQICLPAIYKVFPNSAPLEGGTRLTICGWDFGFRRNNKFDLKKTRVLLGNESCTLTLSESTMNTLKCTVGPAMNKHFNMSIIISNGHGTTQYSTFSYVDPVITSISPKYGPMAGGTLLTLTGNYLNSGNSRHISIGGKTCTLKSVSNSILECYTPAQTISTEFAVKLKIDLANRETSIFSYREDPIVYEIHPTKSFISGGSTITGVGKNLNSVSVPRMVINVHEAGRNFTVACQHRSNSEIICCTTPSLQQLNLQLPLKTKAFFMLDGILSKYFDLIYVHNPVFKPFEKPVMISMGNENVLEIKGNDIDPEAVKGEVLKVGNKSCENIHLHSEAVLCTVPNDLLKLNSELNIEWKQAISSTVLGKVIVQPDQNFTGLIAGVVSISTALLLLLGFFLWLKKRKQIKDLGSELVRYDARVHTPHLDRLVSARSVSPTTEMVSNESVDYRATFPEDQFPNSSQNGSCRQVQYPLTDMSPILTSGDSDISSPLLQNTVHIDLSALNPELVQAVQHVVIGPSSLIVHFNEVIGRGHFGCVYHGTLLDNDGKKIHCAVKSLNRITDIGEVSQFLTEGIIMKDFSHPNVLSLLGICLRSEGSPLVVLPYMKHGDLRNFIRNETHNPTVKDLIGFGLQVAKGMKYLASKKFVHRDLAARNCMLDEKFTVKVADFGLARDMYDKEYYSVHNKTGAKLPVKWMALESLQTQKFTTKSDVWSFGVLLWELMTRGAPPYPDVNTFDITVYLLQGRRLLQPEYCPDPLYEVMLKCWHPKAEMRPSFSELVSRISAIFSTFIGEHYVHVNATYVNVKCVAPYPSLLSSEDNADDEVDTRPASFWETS

[25] = Oral bioavailability in Sprague-Dawley rat plasma at 6 mg/kg by UPLC-MS/MS analysis; format: ADME, organism-based; conditions: Sprague-Dawley, plasma
How it was run: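 Male Sprague-Dawley rats (180-220 g) were fasted overnight with free access to water. Dosing was intravenous (n=2) or oral at 6 mg/kg (n=3). Heparinized blood was drawn from 0 to 1440 min. Plasma was frozen at -20°C, then precipitated with acetonitrile containing internal standard, centrifuged and analysed by UPLC-MS/MS.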

Liver [26] = assay: as §10; format: ADME, microsome; conditions: microsomes, 0.5 h, 1 µM; how it was run: as §11

microsomal CLint at 1 µM [1]: 3 µL/min/mg
IC50 (SNU-5; Homo sapiens, SNU-5, 72 h): 0.7 nM
inhibition at 20 min, 10 µM (CYP1A2 [2]): < 50%
inhibition at 20 min, 10 µM (CYP2D6 [3]): < 50%
IC50 (NCI-H1993): 0.9 nM
inhibition at 20 min, 10 µM (CYP2C9 [4]): < 50%
inhibition at 20 min, 10 µM (CYP2C19 [5]): < 50%
Drug recovery (Liver [6]): 128%
microsomal CLint at 1 µM [7]: 10 µL/min/mg
TDI (Cytochrome P450 2D6 [8]): Active
inhibition at 20 min, 10 µM (CYP3A4 [9]): < 50%
TDI (Cytochrome P450 1A2): Active
microsomal CLint at 1 µM [10]: 30 µL/min/mg
remaining at 0.5 h, 1 µM [11]: 120%
TDI (Cytochrome P450 2C9 [12]): Active
remaining at 0.5 h, 1 µM [13]: 98%
TDI (Cytochrome P450 3A4 [14]): Active
SMILES: CC(c1ccc2ncc(-c3cnn(C)c3)cc2c1)n1nnc2ncc(-c3ccc(C(N)=O)c(F)c3)nc21 (stereo not given)

microsomal CLint at 1 µM [1]: 9 µL/min/mg
IC50 (SNU-5; Homo sapiens, SNU-5, 72 h): 1.2 nM
inhibition (INH) (Cytochrome P450 2D6 [15]): Active
IC50 (NCI-H1993): 0.2 nM
inhibition (INH) (Cytochrome P450 2C9 [16]): Active
inhibition (INH) (Cytochrome P450 2C19): Active
remaining at 0.5 h, 1 µM [17]: 98%
microsomal CLint at 1 µM [7]: 26 µL/min/mg
inhibition at 10 µM (CYP2D6 [18]): < 50%
inhibition (INH) (Cytochrome P450 3A4 [19]): Active
inhibition at 10 µM (CYP1A2 [20]): < 50%
microsomal CLint at 1 µM [10]: 106 µL/min/mg
inhibition at 10 µM (CYP2C19 [21]): < 50%
remaining at 0.5 h, 1 µM [11]: 101%
inhibition at 10 µM (CYP2C9 [22]): < 50%
remaining at 0.5 h, 1 µM [13]: 99%
inhibition at 10 µM (CYP3A4 [23]): < 50%
SMILES: CC(c1c(F)cc2ncc(-c3cnn(C)c3)cc2c1F)n1nnc2ncc(-c3ccncc3)nc21 (stereo not given)

IC50 [24]: 0.48 nM
IC50 (SNU-5; snu-5): 0.6 nM
IC50 (NCI-H1993): 0.6 nM
bioavailability [25]: 8.8%
SMILES: CC(c1cc2cc(-c3cnn(C)c3)cnc2cc1F)n1nnc2ncc(-c3cnn(CCO)c3)nc21 (single isomer, unassigned; enantiomer 2)

microsomal CLint at 1 µM [1]: 12 µL/min/mg
IC50 (SNU-5; Homo sapiens, SNU-5, 72 h): 0.5 nM
remaining at 0.5 h, 1 µM [17]: 115%
microsomal CLint at 1 µM [7]: 22 µL/min/mg
microsomal CLint at 1 µM [10]: 42 µL/min/mg
Drug recovery (Liver [26]): 123%
remaining at 0.5 h, 1 µM [13]: 79%
SMILES: CC(c1ccc2ncc(-c3cnn(C)c3)cc2c1)n1nnc2ncc(-c3cnn(C)c3)nc21 (stereo not given)
